Reference: ChEMBL document CHEMBL1275524, “Activities of antifungal agents against yeasts and filamentous fungi: assessment according to the methodology of the European Committee on Antimicrobial Susceptibility Testing” (2008)
≈ marks a conversion by molar mass, not a printed value.

Tests used:
Candida albicans = test: Antifungal activity against Candida albicans; assay type: functional
Method in brief: (§1)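 Broth microdilution in flat-bottom plates in RPMI 1640 with 2% glucose; inoculum 0.5 × 105 to 2.5 × 10^5 CFU/ml. MICs were read spectrophotometrically at 24 h. AMB endpoint: ≥90% growth reduction vs drug-free control well. Azole and CPF endpoint: 50% reduction in optical density. MFC was taken as the lowest concentration giving 99% killing.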

Nakaseomyces glabratus = test: Antifungal activity against Candida glabrata; assay type: functional; method in brief: as §1
Candida parapsilosis = test: Antifungal activity against Candida parapsilosis; assay type: functional; settings: Lodderomyces parapsilosis; method in brief: as §1
Pichia kudriavzevii = test: Antifungal activity against Candida krusei; assay type: functional
Method in brief: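 EUCAST broth microdilution for yeasts in flat-bottom plates, RPMI 1640 with 2% glucose, inoculum 0.5 × 105 to 2.5 × 10^5 CFU/ml. […] MFC is the lowest concentration giving 99% killing.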

Clavispora lusitaniae = test: Antifungal activity against Candida lusitaniae; assay type: functional; method in brief: as §1
Candida tropicalis = test: Antifungal activity against Candida tropicalis; assay type: functional; method in brief: as §1
[1] = system: Meyerozyma guilliermondii; test: Antifungal activity against Candida guilliermondii; assay type: functional; method in brief: as §1
Saccharomyces cerevisiae = test: Antifungal activity against Saccharomyces cerevisiae; assay type: functional
Method in brief: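 Broth microdilution following EUCAST for fermentative yeasts, in flat-bottom plates with RPMI 1640 plus 2% glucose. Inoculum was 0.5 × 10^5 to 2.5 × 10^5 CFU/ml. End points were read spectrophotometrically at 24 h: ≥90% growth reduction versus a drug-free control for amphotericin B, and 50% OD reduction for azoles and caspofungin. MFC was the lowest concentration giving 99% killing.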

[2] = Antifungal activity against Cryptococcus neoformans var. neoformans; assay type: functional; settings: Cryptococcus deneoformans
Method in brief: (§2)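 EUCAST yeast microdilution, modified for nonfermentative yeasts: plates were sealed and agitated at 350 rpm and 30°C for 48 h.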

Cryptococcus gattii = test: Antifungal activity against Cryptococcus neoformans var. gattii; assay type: functional, Cryptococcus bacillisporus; method in brief: as §2
Trichosporon inkin = test: Antifungal activity against Trichosporon inkin; assay type: functional
Method in brief: (§3)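 Nonfermentative yeasts were tested by the EUCAST microdilution recommendations with one change: plates were sealed and agitated at 350 rpm and 30°C for 48 h.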

Trichosporon asahii = test: Antifungal activity against Trichosporon asahii; assay type: functional; method in brief: as §3
Geotrichum candidum = test: Antifungal activity against Geotrichum candidum; assay type: functional
Aspergillus fumigatus = test: Antifungal activity against Aspergillus fumigatus; assay type: functional
Aspergillus terreus = test: Antifungal activity against Aspergillus terreus; assay type: functional
Aspergillus flavus = test: Antifungal activity against Aspergillus flavus; assay type: functional
Aspergillus niger = test: Antifungal activity against Aspergillus niger; assay type: functional
Rhizomucor = test: Antifungal activity against Rhizomucor species; assay type: functional
Lichtheimia corymbifera = test: Antifungal activity against Absidia corymbifera; assay type: functional
Absidia = test: Antifungal activity against Absidia species; assay type: functional
[3] = Antifungal activity against Rhizopus microsporus var. oligosporus; assay type: functional
Method in brief: (§4)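 Broth microdilution following the EUCAST reference procedure for spore-forming moulds, in flat-bottom plates with RPMI 1640 plus 2% glucose. Inoculum was 2 × 10^5 to 5 × 10^5 CFU/ml. MICs were read visually at 24 and 48 h as 100% growth reduction versus a drug-free control for polyenes and azoles. MEC was used for caspofungin. Tests were run in duplicate and repeated twice.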

Rhizopus arrhizus = test: Antifungal activity against Rhizopus oryzae; assay type: functional; method in brief: as §4
Rhizopus = test: Antifungal activity against Rhizopus species; assay type: functional; method in brief: as §4
Mucor hiemalis = test: Antifungal activity against Mucor hiemalis; assay type: functional
Mucor = test: Antifungal activity against Mucor species; assay type: functional
Cunninghamella = test: Antifungal activity against Cunninghamella species; assay type: functional
Lomentospora prolificans = test: Antifungal activity against Scedosporium prolificans; assay type: functional; method in brief: as §4
Scedosporium apiospermum = test: Antifungal activity against Scedosporium apiospermum; assay type: functional; method in brief: as §4
Talaromyces marneffei = test: Antifungal activity against Penicillium marneffei; assay type: functional
Penicillium sp. = test: Antifungal activity against Penicillium species; assay type: functional
Fusarium solani = test: Antifungal activity against Fusarium solani; assay type: functional
Fusarium oxysporum = test: Antifungal activity against Fusarium oxysporum; assay type: functional
Sporothrix schenckii = test: Antifungal activity against Sporothrix schenckii; assay type: functional; method in brief: as §4
Curvularia lunata = test: Antifungal activity against Curvularia lunata; assay type: functional
Curvularia australiensis = test: Antifungal activity against Bipolaris australiensis; assay type: functional
Method in brief: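 Dematiaceous fungi were tested by the EUCAST spore-forming mold reference procedure: flat-bottom microdilution plates, RPMI 1640 plus 2% glucose, inoculum 2 × 105 to 5 × 10^5 CFU/ml. Endpoints were read visually at 24 and 48 h. Polyenes and azoles: 100% growth reduction vs drug-free control. CPF: minimum effective concentration. Run in duplicate and repeated twice.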

`C[C@@H]1[C@H](O)[C@@H](C)/C=C/C=C/C=C/C=C/C=C/C=C/C=C/[C@H](O[C@@H]2O[C@H](C)[C@@H](O)[C@H](N)[C@@H]2O)C[C@@H]2O[C@](O)(C[C@@H](O)C[C@@H](O)[C@H](O)CC[C@@H](O)C[C@@H](O)CC(=O)O[C@H]1C)C[C@H](O)[C@H]2C(=O)O` [AMPHOTERICIN B] showed an MFC (Candida albicans) of 2 µg/mL (≈ 2.16 µM), an MFC (Nakaseomyces glabratus) of 0.5 µg/mL (≈ 0.541 µM) and an MFC (Candida parapsilosis) of 4 µg/mL (≈ 4.33 µM). For the same molecule, the MFC (Pichia kudriavzevii) was 0.5 µg/mL (≈ 0.541 µM), the MFC (Clavispora lusitaniae) was 4 µg/mL (≈ 4.33 µM) and the MFC (Candida tropicalis) was 0.5 µg/mL (≈ 0.541 µM). The MFC [1] was 2 µg/mL (≈ 2.16 µM), the MFC (Saccharomyces cerevisiae) was over 4 µg/mL and the MFC [2] was 1 µg/mL (≈ 1.08 µM). The MFC (Cryptococcus gattii) was 1 µg/mL (≈ 1.08 µM), the MFC (Trichosporon inkin) was 1 µg/mL (≈ 1.08 µM) and the MFC (Trichosporon asahii) was 4 µg/mL (≈ 4.33 µM). It also gave an MFC (Geotrichum candidum) of over 4 µg/mL, an MFC (Aspergillus fumigatus) of 0.5 µg/mL (≈ 0.541 µM) and an MFC (Aspergillus terreus) of over 4 µg/mL. It also gave an MFC (Aspergillus flavus) of over 4 µg/mL, an MFC (Aspergillus niger) of over 4 µg/mL and an MFC (Rhizomucor) of 1 µg/mL (≈ 1.08 µM). For the same molecule, the MFC (Lichtheimia corymbifera) was 1 µg/mL (≈ 1.08 µM), the MFC (Absidia) was 1 µg/mL (≈ 1.08 µM) and the MFC [3] was 4 µg/mL (≈ 4.33 µM). For the same molecule, the MFC (Rhizopus arrhizus) was 4 µg/mL (≈ 4.33 µM), the MFC (Rhizopus) was 2 µg/mL (≈ 2.16 µM) and the MFC (Mucor hiemalis) was 1 µg/mL (≈ 1.08 µM). For the same molecule, the MFC (Mucor) was 1 µg/mL (≈ 1.08 µM), the MFC (Cunninghamella) was over 8 µg/mL and the MFC (Lomentospora prolificans) was over 8 µg/mL. It also gave an MFC (Scedosporium apiospermum) of over 8 µg/mL, an MFC (Talaromyces marneffei) of over 4 µg/mL and an MFC (Penicillium sp.) of over 4 µg/mL. The MFC (Fusarium solani) was over 8 µg/mL, the MFC (Fusarium oxysporum) was 1 µg/mL (≈ 1.08 µM) and the MFC (Sporothrix schenckii) was over 8 µg/mL. For the same molecule, the MFC (Curvularia lunata) was 1 µg/mL (≈ 1.08 µM) and the MFC (Curvularia australiensis) was 1 µg/mL (≈ 1.08 µM).
